According to ChEMBL document CHEMBL2040809, “Synthesis and biological activity evaluation of cytidine-5'-deoxy-5-fluoro-N-[(alkoxy/aryloxy)] carbonyl-cyclic 2',3'-carbonates” (Eur J Med Chem, 2012):
In brackets after ≈: the same amount, converted by molar mass.

Key:
[1] = test system: Salmonella typhimurium; assay: Mutagenic activity in Salmonella typhimurium TA100 at 0.312 to 5 mg/plate measured after incubation of upside down for 48 hrs in absence of liver S9 mixture; type: toxicity, organism-based; conditions: salmonella enterica subsp. enterica serovar typhimurium
How it was run: (§1)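 Plate incorporation trial (Trial I) with histidine-dependent auxotrophs. Revertant colonies are counted against the concurrent vehicle control. Each dose and each control, including negative, vehicle and positive reference mutagens, run in triplicate plates.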

[2] = test system: Salmonella typhimurium; assay: Mutagenic activity in Salmonella typhimurium TA1535 at 0.312 to 5 mg/plate preincubated for 20 mins before addition in absence of liver S9 mixture; type: toxicity, organism-based; conditions: salmonella enterica subsp. enterica serovar typhimurium
How it was run: (§2)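 Pre-incubation trial (Trial II) with histidine-dependent auxotrophs. Test solution is pre-incubated with bacterial suspension and S9 mix (10% v/v) or substitution buffer before plating on selective agar. Revertant colonies are counted against the concurrent vehicle control. Triplicate plates per dose and per control (negative, vehicle, positive reference mutagens).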

[3] = test system: Salmonella typhimurium; assay: Mutagenic activity in Salmonella typhimurium TA102 at 0.312 to 5 mg/plate preincubated for 20 mins before addition in absence of liver S9 mixture; type: toxicity, organism-based; conditions: salmonella enterica subsp. enterica serovar typhimurium; how it was run: as §2
[4] = test system: Salmonella typhimurium; assay: Mutagenic activity in Salmonella typhimurium TA1537 at 0.312 to 5 mg/plate preincubated for 20 mins before addition in absence of liver S9 mixture; type: toxicity, organism-based; conditions: salmonella enterica subsp. enterica serovar typhimurium; how it was run: as §2
[5] = test system: MCF7; assay: Cytotoxicity against human MCF7 cells after 3 days MTT assay; type: functional, cell-based; conditions: MCF7, 72 h
How it was run: (§3)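 Cells held as monolayers in DMEM with 10% supplement. Seeded in 96-well plates on day 0 at densities set by doubling time: 1 × 10⁴/mL for HeLa and NCI-69, 2 × 10⁴/mL for MCF-7, 3 × 10⁴/mL for PZ-HPV-7. Five dilutions (10⁻⁸–5 × 10⁻⁶ mol/l), freshly prepared, added for 72 h. Growth read by MTT (succinate dehydrogenase activity); IC50 derived.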

[6] = test system: Salmonella typhimurium; assay: Mutagenic activity in Salmonella typhimurium TA102 at 0.312 to 5 mg/plate measured after incubation of upside down for 48 hrs in presence of liver S9 mixture; type: toxicity, organism-based; conditions: salmonella enterica subsp. enterica serovar typhimurium, s9, 48 h; how it was run: as §1
[7] = test system: HeLa; assay: Cytotoxicity against human HeLa cells after 3 days MTT assay; type: functional, cell-based; conditions: 72 h; how it was run: as §3
[8] = test system: Salmonella typhimurium; assay: Mutagenic activity in Salmonella typhimurium TA1537 at 0.312 to 5 mg/plate measured after incubation of upside down for 48 hrs in absence of liver S9 mixture; type: toxicity, organism-based; conditions: salmonella enterica subsp. enterica serovar typhimurium; how it was run: as §1
[9] = test system: Salmonella typhimurium; assay: Mutagenic activity in Salmonella typhimurium TA1535 at 0.312 to 5 mg/plate measured after incubation of upside down for 48 hrs in presence of liver S9 mixture; type: toxicity, organism-based; conditions: salmonella enterica subsp. enterica serovar typhimurium, s9, 48 h; how it was run: as §1
[10] = test system: Salmonella typhimurium; assay: Mutagenic activity in Salmonella typhimurium TA1535 at 0.312 to 5 mg/plate preincubated for 20 mins before addition in presence of liver S9 mixture; type: toxicity, organism-based; conditions: salmonella enterica subsp. enterica serovar typhimurium; how it was run: as §2
[11] = Cytotoxicity against human PZ-HPV-7 cells after 3 days MTT assay; type: functional, cell-based; conditions: 72 h; how it was run: as §3
[12] = test system: Salmonella typhimurium; assay: Mutagenic activity in Salmonella typhimurium TA98 at 0.312 to 5 mg/plate preincubated for 20 mins before addition in presence of liver S9 mixture; type: toxicity, organism-based; conditions: salmonella enterica subsp. enterica serovar typhimurium; how it was run: as §2
[13] = test system: Salmonella typhimurium; assay: Mutagenic activity in Salmonella typhimurium TA1537 at 0.312 to 5 mg/plate measured after incubation of upside down for 48 hrs in presence of liver S9 mixture; type: toxicity, organism-based; conditions: salmonella enterica subsp. enterica serovar typhimurium, s9, 48 h; how it was run: as §1
[14] = test system: Salmonella typhimurium; assay: Mutagenic activity in Salmonella typhimurium TA102 at 0.312 to 5 mg/plate preincubated for 20 mins before addition in presence of liver S9 mixture; type: toxicity, organism-based; conditions: salmonella enterica subsp. enterica serovar typhimurium; how it was run: as §2
[15] = test system: Salmonella typhimurium; assay: Mutagenic activity in Salmonella typhimurium TA1537 at 0.312 to 5 mg/plate preincubated for 20 mins before addition in presence of liver S9 mixture; type: toxicity, organism-based; conditions: salmonella enterica subsp. enterica serovar typhimurium; how it was run: as §2
[16] = test system: Salmonella typhimurium; assay: Mutagenic activity in Salmonella typhimurium TA102 at 0.312 to 5 mg/plate measured after incubation of upside down for 48 hrs in absence of liver S9 mixture; type: toxicity, organism-based; conditions: salmonella enterica subsp. enterica serovar typhimurium; how it was run: as §1
[17] = test system: Salmonella typhimurium; assay: Mutagenic activity in Salmonella typhimurium TA1535 at 0.312 to 5 mg/plate measured after incubation of upside down for 48 hrs in absence of liver S9 mixture; type: toxicity, organism-based; conditions: salmonella enterica subsp. enterica serovar typhimurium; how it was run: as §1
[18] = test system: Salmonella typhimurium; assay: Mutagenic activity in Salmonella typhimurium TA100 at 0.312 to 5 mg/plate preincubated for 20 mins before addition in presence of liver S9 mixture; type: toxicity, organism-based; conditions: salmonella enterica subsp. enterica serovar typhimurium; how it was run: as §2
[19] = test system: Salmonella typhimurium; assay: Mutagenic activity in Salmonella typhimurium TA100 at 0.312 to 5 mg/plate measured after incubation of upside down for 48 hrs in presence of liver S9 mixture; type: toxicity, organism-based; conditions: salmonella enterica subsp. enterica serovar typhimurium, s9, 48 h; how it was run: as §1
[20] = test system: NCI-H69; assay: Cytotoxicity against human NCI-H69 cells after 3 days MTT assay; type: functional, cell-based; conditions: NCI-H69, 72 h; how it was run: as §3
[21] = test system: Salmonella typhimurium; assay: Mutagenic activity in Salmonella typhimurium TA100 at 0.312 to 5 mg/plate preincubated for 20 mins before addition in absence of liver S9 mixture; type: toxicity, organism-based; conditions: salmonella enterica subsp. enterica serovar typhimurium; how it was run: as §2
[22] = test system: Salmonella typhimurium; assay: Mutagenic activity in Salmonella typhimurium TA98 at 0.312 to 5 mg/plate measured after incubation of upside down for 48 hrs in absence of liver S9 mixture; type: toxicity, organism-based; conditions: salmonella enterica subsp. enterica serovar typhimurium; how it was run: as §1
[23] = test system: Salmonella typhimurium; assay: Mutagenic activity in Salmonella typhimurium TA98 at 0.312 to 5 mg/plate preincubated for 20 mins before addition in absence of liver S9 mixture; type: toxicity, organism-based; conditions: salmonella enterica subsp. enterica serovar typhimurium; how it was run: as §2
[24] = test system: Salmonella typhimurium; assay: Mutagenic activity in Salmonella typhimurium TA98 at 0.312 to 5 mg/plate measured after incubation of upside down for 48 hrs in presence of liver S9 mixture; type: toxicity, organism-based; conditions: salmonella enterica subsp. enterica serovar typhimurium, s9, 48 h; how it was run: as §1
[25] = Toxicity in po dosed BDF-1 mouse; type: organism-based; conditions: in vivo
[26] = test system: L1210; assay: Antitumor activity against mouse L1210 cells xenografted in BDF-1 mouse assessed as increase in mean survival time at 0.080 mmol/kg, po administered 5 days in a week for 3 weeks
[27] = Toxicity in po dosed BDF-1 mouse administered qd for 28 days; type: organism-based; conditions: in vivo
[28] = test system: L1210; assay: Antitumor activity against mouse L1210 cells xenografted in BDF-1 mouse assessed as increase in mean survival time at 0.16 mmol/kg, po administered 5 days in a week for 3 weeks

Compound	Activity [1]	Activity [2]	Activity [3]	Activity [4]	IC50 [5]	Activity [6]	IC50 [7]	Activity [8]	Activity [9]	Activity [10]	IC50 [11]	Activity [12]	Activity [13]	Activity [14]	Activity [15]	Activity [16]	Activity [17]	Activity [18]	Activity [19]	IC50 [20]	other results
CCC(C)COC(=O)Nc1nc(=O)n([C@@H]2O[C@H](C)[C@H]3OC(=O)O[C@H]32)cc1F (stereo partly drawn)	Non-toxic	Non-toxic	Non-toxic	Non-toxic	70 µg/mL (≈ 182 µM)	Non-toxic	0.18 µg/mL (≈ 0.467 µM)	Non-toxic	Non-toxic	Non-toxic	200 µg/mL (≈ 519 µM)	Non-toxic	Non-toxic	Non-toxic	Non-toxic	Non-toxic	Non-toxic	Non-toxic	Non-toxic	330 µg/mL (≈ 856 µM)	Activity [21]: Non-toxic; Activity [22]: Non-toxic; Activity [23]: Non-toxic; Activity [24]: Non-toxic
CC(C)CCOC(=O)Nc1nc(=O)n([C@@H]2O[C@H](C)[C@H]3OC(=O)O[C@H]32)cc1F	Non-toxic	Non-toxic	Non-toxic	Non-toxic	100 µg/mL (≈ 260 µM)	Non-toxic	0.13 µg/mL (≈ 0.337 µM)	Non-toxic	Non-toxic	Non-toxic	350 µg/mL (≈ 908 µM)	Non-toxic	Non-toxic	Non-toxic	Non-toxic	Non-toxic	Non-toxic	Non-toxic	Non-toxic	310 µg/mL (≈ 804 µM)	Activity [21]: Non-toxic; Activity [22]: Non-toxic; Activity [23]: Non-toxic; Activity [24]: Non-toxic
C[C@H]1O[C@@H](n2cc(F)c(NC(=O)Oc3ccc([N+](=O)[O-])cc3)nc2=O)[C@@H]2OC(=O)O[C@@H]21	Non-toxic	Non-toxic	Non-toxic	Non-toxic	6 µg/mL (≈ 13.8 µM)	Non-toxic	0.03 µg/mL (≈ 0.0688 µM)	Non-toxic	Non-toxic	Non-toxic	6 µg/mL (≈ 13.8 µM)	Non-toxic	Non-toxic	Non-toxic	Non-toxic	Non-toxic	Non-toxic	Non-toxic	Non-toxic	30 µg/mL (≈ 68.8 µM)	LD50 [25]: 2000 mg/kg; MST [26]: 27.1 days; LD50 at 672 h [27]: 200 mg/kg; MST [28]: 23.4 days; Activity [21]: Non-toxic; Activity [22]: Non-toxic; Activity [23]: Non-toxic; Activity [24]: Non-toxic
C[C@H]1O[C@@H](n2cc(F)c(NC(=O)Oc3ccc(Cl)cc3)nc2=O)[C@@H]2OC(=O)O[C@@H]21					30 µg/mL (≈ 70.5 µM)		0.006 µg/mL (≈ 0.0141 µM)				3 µg/mL (≈ 7.05 µM)									3 µg/mL (≈ 7.05 µM)	LD50 [25]: 2000 mg/kg; MST [26]: 26.3 days; LD50 at 672 h [27]: 200 mg/kg; MST [28]: 23.7 days
O=c1[nH]cc(F)c(=O)[nH]1 [FLUOROURACIL]					690 µg/mL (≈ 5300 µM)		0.04 µg/mL (≈ 0.308 µM)				170 µg/mL (≈ 1310 µM)									280 µg/mL (≈ 2150 µM)	
